Reference: ChEMBL document CHEMBL1777799, “Design, synthesis, and biological evaluation of substituted hydrazone and pyrazole derivatives as selective COX-2 inhibitors: Molecular docking study” (Bioorg Med Chem, 2011)

Test system: Rattus norvegicus
Test: Antiinflammatory activity in Sprague-Dawley rat assessed as inhibition of carrageenan-induced foot paw oedema at 200 mg/kg, ip after 1 hr by plethysmometer analysis relative to control
Type: functional
Details: route intraperitoneal
Method in brief: (§1)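 Male Sprague–Dawley rats (250 g), fasted at least 16 h with water available. Compounds were given i.p. as a 1 mL suspension in 0.5% methyl cellulose; controls received vehicle. Paw volume was read by water-displacement plethysmometer before treatment and 1 and 2 h after. Activity (%) = (1 − D/C) × 100, where D and C are paw-volume changes in treated and control rats; mean ± SEM, n = 4–6.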

Structure (SMILES) | inhibition in vivo at 200 mg/kg [%]
O=Cc1c(C(F)(F)F)nn(-c2ccccc2)c1-c1ccc(Cl)cc1 | 75
O=C(/C(=N\Nc1ccccc1Cl)C(=O)C(F)(F)F)c1ccc(Cl)cc1 | 47.1
FC(F)(F)C1=NN=C(c2ccc(Cl)cc2)/C1=N/Nc1cc(C(F)(F)F)cc(C(F)(F)F)c1 | 40.8
O=C1CCCC/C1=C\c1c(C(F)(F)F)nn(-c2ccccc2)c1-c1ccc(Cl)cc1 | 33.7
CN1CCC(=O)/C(=C/c2c(C(F)(F)F)nn(-c3ccccc3)c2-c2ccc(Cl)cc2)C1 | 6.7
COc1ccc(N/N=C(\C(=O)c2ccc(Cl)cc2)C(=O)C(F)(F)F)cc1 | 27.6
CCN1CCC(=O)/C(=C/c2c(C(F)(F)F)nn(-c3ccccc3)c2-c2ccc(Cl)cc2)C1 | 80
O=C(/C=C/c1c(C(F)(F)F)nn(-c2ccccc2)c1-c1ccc(Cl)cc1)c1ccccc1 | 1.8
FC(F)(F)C1=NN=C(c2ccc(Cl)cc2)/C1=N/Nc1ccc(Br)cc1 | 26.3

Test system: Rattus norvegicus
Test: Antiinflammatory activity in Sprague-Dawley rat assessed as inhibition of carrageenan-induced foot paw oedema at 100 mg/kg, ip after 1 hr by plethysmometer analysis relative to control
Type: functional
Details: route intraperitoneal
Method in brief: as §1

Structure (SMILES) | inhibition in vivo at 100 mg/kg [%]
O=Cc1c(C(F)(F)F)nn(-c2ccccc2)c1-c1ccc(Cl)cc1 | 24.1
O=C(/C(=N\Nc1ccccc1Cl)C(=O)C(F)(F)F)c1ccc(Cl)cc1 | 0
O=C(O)Cc1ccccc1Nc1c(Cl)cccc1Cl [DICLOFENAC SODIUM] | 88.5
FC(F)(F)C1=NN=C(c2ccc(Cl)cc2)/C1=N/Nc1cc(C(F)(F)F)cc(C(F)(F)F)c1 | 3.4
COc1ccc(N/N=C(\C(=O)c2ccc(Cl)cc2)C(=O)C(F)(F)F)cc1 | 0
CCN1CCC(=O)/C(=C/c2c(C(F)(F)F)nn(-c3ccccc3)c2-c2ccc(Cl)cc2)C1 | 41
FC(F)(F)C1=NN=C(c2ccc(Cl)cc2)/C1=N/Nc1ccc(Br)cc1 | 17.5

Test system: Rattus norvegicus
Test: Antiinflammatory activity in Sprague-Dawley rat assessed as inhibition of carrageenan-induced foot paw oedema at 200 mg/kg, ip after 2 hrs by plethysmometer analysis relative to control
Type: functional
Details: route intraperitoneal
Method in brief: as §1

Structure (SMILES) | inhibition in vivo at 200 mg/kg [%]
O=Cc1c(C(F)(F)F)nn(-c2ccccc2)c1-c1ccc(Cl)cc1 | 59.1
O=C(/C(=N\Nc1ccccc1Cl)C(=O)C(F)(F)F)c1ccc(Cl)cc1 | 41.7
FC(F)(F)C1=NN=C(c2ccc(Cl)cc2)/C1=N/Nc1cc(C(F)(F)F)cc(C(F)(F)F)c1 | 28.8
O=C1CCCC/C1=C\c1c(C(F)(F)F)nn(-c2ccccc2)c1-c1ccc(Cl)cc1 | 23.9
CN1CCC(=O)/C(=C/c2c(C(F)(F)F)nn(-c3ccccc3)c2-c2ccc(Cl)cc2)C1 | 20.3
COc1ccc(N/N=C(\C(=O)c2ccc(Cl)cc2)C(=O)C(F)(F)F)cc1 | 42.2
CCN1CCC(=O)/C(=C/c2c(C(F)(F)F)nn(-c3ccccc3)c2-c2ccc(Cl)cc2)C1 | 89.7
O=C(/C=C/c1c(C(F)(F)F)nn(-c2ccccc2)c1-c1ccc(Cl)cc1)c1ccccc1 | 2.6
FC(F)(F)C1=NN=C(c2ccc(Cl)cc2)/C1=N/Nc1ccc(Br)cc1 | 52.1

Test system: Rattus norvegicus
Test: Antiinflammatory activity in Sprague-Dawley rat assessed as inhibition of carrageenan-induced foot paw oedema at 100 mg/kg, ip after 2 hrs by plethysmometer analysis relative to control
Type: functional
Details: route intraperitoneal
Method in brief: as §1

Structure (SMILES) | inhibition in vivo at 100 mg/kg [%]
O=Cc1c(C(F)(F)F)nn(-c2ccccc2)c1-c1ccc(Cl)cc1 | 40.3
O=C(/C(=N\Nc1ccccc1Cl)C(=O)C(F)(F)F)c1ccc(Cl)cc1 | 19.3
O=C(O)Cc1ccccc1Nc1c(Cl)cccc1Cl [DICLOFENAC SODIUM] | 89.5
FC(F)(F)C1=NN=C(c2ccc(Cl)cc2)/C1=N/Nc1cc(C(F)(F)F)cc(C(F)(F)F)c1 | 17.3
COc1ccc(N/N=C(\C(=O)c2ccc(Cl)cc2)C(=O)C(F)(F)F)cc1 | 3.8
CCN1CCC(=O)/C(=C/c2c(C(F)(F)F)nn(-c3ccccc3)c2-c2ccc(Cl)cc2)C1 | 64
FC(F)(F)C1=NN=C(c2ccc(Cl)cc2)/C1=N/Nc1ccc(Br)cc1 | 31.3

Test system: Rattus norvegicus
Test: Antiinflammatory activity in ip dosed Sprague-Dawley rat assessed as inhibition of carrageenan-induced foot paw oedema after 2 hrs by plethysmometer analysis
Type: functional
Details: not given
Method in brief: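 Rat carrageenan paw oedema: male Sprague–Dawley rats (250 g), fasted ≥16 h, dosed i.p. with a 1 mL suspension in 0.5% methyl cellulose. Paw swelling was measured by plethysmometer water displacement, and percent inhibition was taken against vehicle controls.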

Structure (SMILES) | ED50 [mg/kg]
O=Cc1c(C(F)(F)F)nn(-c2ccccc2)c1-c1ccc(Cl)cc1 | 190
O=C(/C(=N\Nc1ccccc1Cl)C(=O)C(F)(F)F)c1ccc(Cl)cc1 | 260
COc1ccc(N/N=C(\C(=O)c2ccc(Cl)cc2)C(=O)C(F)(F)F)cc1 | 240
CCN1CCC(=O)/C(=C/c2c(C(F)(F)F)nn(-c3ccccc3)c2-c2ccc(Cl)cc2)C1 | 120
FC(F)(F)C1=NN=C(c2ccc(Cl)cc2)/C1=N/Nc1ccc(Br)cc1 | 180

Target: T1, Prostaglandin G/H synthase 1 (Ovis aries, UniProt P05979)
T1 sequence (P05979 whole entry): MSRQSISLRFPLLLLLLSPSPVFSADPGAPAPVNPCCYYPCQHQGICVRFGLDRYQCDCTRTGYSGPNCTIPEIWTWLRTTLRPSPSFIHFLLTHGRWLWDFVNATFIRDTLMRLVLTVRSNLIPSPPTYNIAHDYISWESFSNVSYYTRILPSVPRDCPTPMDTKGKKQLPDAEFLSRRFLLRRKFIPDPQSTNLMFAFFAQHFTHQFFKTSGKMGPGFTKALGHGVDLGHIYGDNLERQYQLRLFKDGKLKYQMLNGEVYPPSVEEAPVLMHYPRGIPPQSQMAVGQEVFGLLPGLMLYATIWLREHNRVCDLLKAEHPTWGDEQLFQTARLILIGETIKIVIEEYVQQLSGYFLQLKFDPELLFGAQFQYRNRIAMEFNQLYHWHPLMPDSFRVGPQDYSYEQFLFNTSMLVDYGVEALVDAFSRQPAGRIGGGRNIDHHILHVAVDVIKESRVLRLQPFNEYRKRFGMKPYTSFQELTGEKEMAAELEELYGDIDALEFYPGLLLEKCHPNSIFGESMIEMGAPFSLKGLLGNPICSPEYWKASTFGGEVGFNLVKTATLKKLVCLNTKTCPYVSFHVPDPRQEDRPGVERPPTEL
Test: Inhibition of ovine COX1 assessed as PGF2alpha production from PGH2 after 5 mins by enzyme immunoassay
Details: not given
Method in brief: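 Ovine COX-1 in reaction buffer with 2 mM phenol and heme, preincubated with six test concentrations (1 mL final) for 5 min at 37 °C. Arachidonic acid was then added and the reaction stopped with 1 M HCl after 2 min. Prostanoids were reduced with stannous chloride and quantified by competitive acetylcholinesterase-tracer EIA (Ellman's reagent, 410 nm). IC50 came from concentration–inhibition curves, duplicate determinations.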

IC50 [µM] | Structure (SMILES)
> 50 | O=Cc1c(C(F)(F)F)nn(-c2ccccc2)c1-c1ccc(Cl)cc1
> 50 | O=C(/C(=N\Nc1ccccc1Cl)C(=O)C(F)(F)F)c1ccc(Cl)cc1
> 50 | FC(F)(F)C1=NN=C(c2ccc(Cl)cc2)/C1=N/Nc1cc(C(F)(F)F)cc(C(F)(F)F)c1
> 50 | O=C1CCCC/C1=C\c1c(C(F)(F)F)nn(-c2ccccc2)c1-c1ccc(Cl)cc1
> 50 | CN1CCC(=O)/C(=C/c2c(C(F)(F)F)nn(-c3ccccc3)c2-c2ccc(Cl)cc2)C1
> 50 | COc1ccc(N/N=C(\C(=O)c2ccc(Cl)cc2)C(=O)C(F)(F)F)cc1
> 50 | CCN1CCC(=O)/C(=C/c2c(C(F)(F)F)nn(-c3ccccc3)c2-c2ccc(Cl)cc2)C1
> 50 | O=C(/C=C/c1c(C(F)(F)F)nn(-c2ccccc2)c1-c1ccc(Cl)cc1)c1ccccc1
> 50 | FC(F)(F)C1=NN=C(c2ccc(Cl)cc2)/C1=N/Nc1ccc(Br)cc1

Target: T2, Prostaglandin G/H synthase 1 (Ovis aries) (UniProt P05979)
T2 sequence (whole entry): T1 sequence (P05979 whole entry)
Test: Inhibition of ovine COX1 assessed as PGF2alpha production from PGH2 at 0.5 uM after 5 mins by enzyme immunoassay
Details: not given
Method in brief: (§2)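 Enzyme (ovine COX-1) with heme in buffer containing 2 mM phenol was preincubated with the test compound for 5 min at 37 °C, then given arachidonic acid for 2 min before quenching with 1 M HCl. Products were reduced with stannous chloride and measured by competitive PG-tracer EIA at 410 nm. Percent inhibition was calculated against control incubations.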

inhibition [%] | Structure (SMILES)
31 | O=C(/C(=N\Nc1ccccc1Cl)C(=O)C(F)(F)F)c1ccc(Cl)cc1
31 | COc1ccc(N/N=C(\C(=O)c2ccc(Cl)cc2)C(=O)C(F)(F)F)cc1

Target: T2, Prostaglandin G/H synthase 1 (Ovis aries)
Test: Inhibition of ovine COX1 assessed as PGF2alpha production from PGH2 at 100 uM after 5 mins by enzyme immunoassay
Details: not given
Method in brief: as §2

inhibition [%] | Structure (SMILES)
25 | O=C(/C(=N\Nc1ccccc1Cl)C(=O)C(F)(F)F)c1ccc(Cl)cc1
25 | COc1ccc(N/N=C(\C(=O)c2ccc(Cl)cc2)C(=O)C(F)(F)F)cc1
